From ChEMBL document CHEMBL1124584, “Effect of triphenylacrylonitrile derivatives on estradiol-receptor binding and on human breast cancer cell growth” (J Med Chem, 1989)

What was measured:
[1] = target: T1, Anti-estrogen binding site (AEBS) (Homo sapiens) (UniProt Q15125+Q9UBM7); assay: Relative binding affinity for antiestrogen binding site (AEBS) of calf uterus cytosol; type: tissue-based
Method in brief: (§1)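 Calf uterus was homogenized in TED buffer (10 mM Tris-HCl, 1.5 mM EDTA, 1 mM DTT, pH 7.4) and spun at 12000 g for 1 h at 0–4 °C. […] Free ligand was removed with dextran-charcoal, and bound ligand was counted by scintillation. RBA was taken from the 50% displacement concentration.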

[2] = target: T1, Anti-estrogen binding site (AEBS) (Homo sapiens); assay: Relative binding affinity for antiestrogen binding site (AEBS) of calf uterus 2 hr incubation at 0C; type: tissue-based; method in brief: as §1
BT-20 [3] = assay: Inhibitory activity against proliferation of BT-20 cells in presence of TPE at 10e-5 M concentration.; type: functional; conditions: Homo sapiens
Method in brief: (§2)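 ER-negative BT-20 cells were seeded at 40000/well in phenol-red-free MEM-based medium and exposed to compound (3–10 µM) for 5 or 6 days, with medium renewed every 2 days. DNA content was read in triplicate wells as % of vehicle control. Values are given as the IC30 and as % inhibition at 10^-5 M.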

BT-20 [4] = assay: Percent of inhibitory activity against proliferation of BT-20 cells in presence of TPE at 10e-5 M concentration.; type: functional; conditions: Homo sapiens; method in brief: as §2
MCF7 [5] = assay: Effective dose for [3H]- estradiol against proliferation of MCF-7 cells; type: functional, cell-based; conditions: Homo sapiens
MCF7 [6] = assay: In vitro inhibition of MCF-7 cell proliferation compared to 0.1 nM [3H]-estradiol.; type: functional, cell-based; conditions: Homo sapiens
MCF7 [7] = assay: Percent of inhibitory activity against proliferation of MCF-7 cells in presence of 10e-6 M concentration of […] (E2).; type: functional, Homo sapiens
Method in brief: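 Cytotoxicity assay: MCF-7 cells were seeded at 20000/well in phenol-red-free medium with 5% DCC-treated FCS and exposed to compound (3–10 µM) plus 1 µM E2 for 6 days. Medium was renewed every 2 days. DNA content was read in triplicate wells as % of 1 µM E2 alone. Values are given as the IC30 and as % inhibition at 10^-5 M.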

MCF7 [8] = assay: Percent of inhibitory activity versus 0.1 nm […] against proliferation of MCF-7 cells.; type: functional, Homo sapiens
Method in brief: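 Same MCF-7 pre-culture in steroid-depleted phenol-red-free medium, seeded at 10000 cells/well. Cells grew with 0.1 nM E2 plus various compound concentrations, medium renewed every 2 days, for 8 days. DNA was measured in triplicate wells, as % DNA relative to E2 alone. % antagonist = (E2−TPE)/(E2−control)×100, from the IC50 or the response at 10^-6 M.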

MCF7 [9] = assay: Percent of effective dose for […] against proliferation of MCF-7 cells.; type: functional, Homo sapiens
Method in brief: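 MCF-7 cells were kept 6 days in phenol-red-free MEM-based medium with 5% dextran-charcoal-stripped FCS, then seeded at 10000 cells/well. After 1 day they got test compound (10 pM to 1 µM) without E2, or vehicle (0.2% ethanol); medium was renewed every 2 days. DNA was assayed after 8–10 days in triplicate wells. % agonist = (TPE−control)/(E2−control)×100, from the EC50 or the maximum response.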

MCF7 [10] = assay: Inhibitory activity against proliferation of MCF-7 cells in presence of 10e-6 M concentration of [3H]- estradiol (E2); type: functional; conditions: Homo sapiens
[11] = target: T2, Estrogen receptor (Bos taurus) (UniProt Q9XSB5+P49884); conditions: Uterus; Cytosol
[12] = target: T2, Estrogen receptor (Bos taurus); conditions: Uterus; Cytosol; remark: listed apart in the source
[13] = target: T2, Estrogen receptor (Bos taurus); assay: Selectivity for relative binding affinity against estrogen receptor in at 2 hrs and 5 hr in calf uterus cytosol; type: protein assay
Method in brief: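 Calf uterine cytosol (TED buffer, pH 7.4; 180000 g, 1 h) was incubated with 1 nM [3H]E2 and competitor (0.3 nM–10 µM, 1% ethanol), either 2 h at 0 °C or 5 h at 25 °C. Bound ligand was separated with dextran-charcoal and counted by scintillation. RBA came from the concentration giving 50% displacement relative to E2. The value is the ratio of the 25 °C RBA to the 0 °C RBA.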

Row | SMILES | relative binding affinity (RBA) ([1]; Bos taurus) | RBA ([2]; Bos taurus) | IC30 (BT-20 [3]) | inhibition at 10 µM (BT-20 [4]) | EC50 (MCF7 [5]) | IC50 (MCF7 [6]) | Inhibition (MCF7 [7]) | Inhibition (MCF7 [8]) | Agonism (MCF7 [9]) | IC30 (MCF7 [10]) | relative binding affinity (RBA) [1] | RBA [2] | RBA1 [11] | RBA2 [12] | Selectivity [13]
1 | CC/C(=C(/c1ccc(O)cc1)c1ccc(OCCN(C)C)cc1)c1ccccc1 | 20 | 20 | 9.3 µM | 33% | 0.016 nM | 22 nM | 74% | 91% | 61% | 5.3 µM | – | – | – | – | –
2 | CC/C(=C(\c1ccccc1)c1ccc(OCCN(C)C)cc1)c1ccccc1 [TAMOXIFEN] | 100 | 100 | 5.7 µM | 56% | 0.11 nM | 219 nM | 49% | 90% | 21% | 6.5 µM | – | – | – | – | –
3 | CCC(=C(c1ccc(O)cc1)c1ccc(OCCN(C)C)cc1)c1ccccc1 | – | – | 4.8 µM | 65% | 0.003 nM | 2.5 nM | 81% | 100% | 10% | 4 µM | 40 | 40 | – | – | –
4 | CCN(CC)CCOc1ccc(C(=C(C#N)c2ccccc2)c2ccc(OCCN(CC)CC)cc2)cc1 | 3.6 | 3.6 | 3.3 µM | 87% | 0.28 nM | > 1000 nM | 94% | 27% | 62% | 3.1 µM | – | – | 0.42 | 0.4 | –
5 | CCN(CC)CCOc1ccc(/C(=C(/C#N)c2ccccc2)c2ccc(O)cc2)cc1 | 27 | 27 | 6.4 µM | 57% | 0.02 nM | 4.6 nM | 77% | 100% | 16% | 4.8 µM | – | – | 126 | 108 | 0.85
6 | CCN(CC)CCOc1ccc(/C(=C(\C#N)c2ccccc2)c2ccc(O)cc2)cc1 | 6.9 | 6.9 | 3.5 µM | 94% | 0.03 nM | 25 nM | 89% | 100% | 12% | 3.9 µM | – | – | 3.6 | 3.4 | –
